The compounds below were run against GABA-A receptor; alpha-6/beta-3/gamma-2 (Homo sapiens, UniProt P18507+P28472+Q16445) (assay: Binding affinity against Gamma-aminobutyric acid A receptor alpha-6-beta-3-gamma-2).
Assay type: protein-complex assay
In short: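 Cells scraped into PBS, spun at 3000g, resuspended in 10 mM KH₂PO₄/100 mM KCl pH 7.4. Nonspecific binding with 10⁻⁵ M diazepam; 1 h to equilibrium at 4 °C; filtration, ice-cold buffer wash, scintillation counting.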

Chain of GABA-A receptor; alpha-6/beta-3/gamma-2 (Q16445 whole entry, one chain of several): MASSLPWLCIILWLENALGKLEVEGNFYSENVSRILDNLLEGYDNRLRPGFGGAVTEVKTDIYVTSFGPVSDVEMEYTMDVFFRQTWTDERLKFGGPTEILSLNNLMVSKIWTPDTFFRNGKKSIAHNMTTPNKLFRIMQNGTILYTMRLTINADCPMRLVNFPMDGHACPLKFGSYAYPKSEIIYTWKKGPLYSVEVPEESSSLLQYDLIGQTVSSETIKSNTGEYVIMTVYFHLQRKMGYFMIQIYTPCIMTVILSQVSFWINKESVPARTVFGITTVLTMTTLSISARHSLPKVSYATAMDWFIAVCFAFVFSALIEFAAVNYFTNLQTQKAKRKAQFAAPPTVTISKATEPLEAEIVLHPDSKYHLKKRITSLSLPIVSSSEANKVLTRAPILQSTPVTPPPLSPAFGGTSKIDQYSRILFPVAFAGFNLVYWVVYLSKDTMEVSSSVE

| Compound | Ki [nM] |
| --- | --- |
| CCc1ccc2c(c1)C(=O)N(C)Cc1c(C(=O)OC(C)(C)C)ncn1-2 | 22.9 |
| CN1Cc2c(C(=O)OC(C)(C)C)ncn2-c2ccc(Cl)cc2C1=O | 4 |
| CCOC(=O)c1ncn2c1CN(C)C(=O)c1cc(CC)ccc1-2 | 176 |
| CN1Cc2c(C(=O)OC(C)(C)C)ncn2-c2ccc([N+](=O)[O-])cc2C1=O | 22.5 |
| CCN(CC)Cc1ncn2c1CN(C)C(=O)c1cc(Cl)ccc1-2 | 30200 |
| CN1Cc2c(C(=O)OC(C)(C)C)ncn2-c2ccc(N=C=S)cc2C1=O | 30.7 |

Each compound was assayed against T1, GABA-A receptor; alpha-5/beta-3/gamma-2 (Homo sapiens, UniProt P18507+P28472+P31644) (assay: Binding affinity for Gamma-aminobutyric acid A receptor alpha-5-beta-3-gamma-2).
T1 sequence (P18507 whole entry): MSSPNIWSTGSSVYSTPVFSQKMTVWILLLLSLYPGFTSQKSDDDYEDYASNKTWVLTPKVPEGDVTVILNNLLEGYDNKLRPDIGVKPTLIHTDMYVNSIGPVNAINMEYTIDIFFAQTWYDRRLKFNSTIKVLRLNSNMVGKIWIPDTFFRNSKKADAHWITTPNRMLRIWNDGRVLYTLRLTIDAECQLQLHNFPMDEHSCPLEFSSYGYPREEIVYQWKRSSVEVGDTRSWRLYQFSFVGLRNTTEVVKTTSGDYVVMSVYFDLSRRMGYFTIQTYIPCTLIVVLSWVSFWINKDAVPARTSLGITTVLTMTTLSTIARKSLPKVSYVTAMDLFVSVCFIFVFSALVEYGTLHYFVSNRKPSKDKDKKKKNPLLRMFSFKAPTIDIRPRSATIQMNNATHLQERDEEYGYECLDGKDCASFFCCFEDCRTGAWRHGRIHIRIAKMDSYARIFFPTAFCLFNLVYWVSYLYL
T1 sequence (P28472 whole entry): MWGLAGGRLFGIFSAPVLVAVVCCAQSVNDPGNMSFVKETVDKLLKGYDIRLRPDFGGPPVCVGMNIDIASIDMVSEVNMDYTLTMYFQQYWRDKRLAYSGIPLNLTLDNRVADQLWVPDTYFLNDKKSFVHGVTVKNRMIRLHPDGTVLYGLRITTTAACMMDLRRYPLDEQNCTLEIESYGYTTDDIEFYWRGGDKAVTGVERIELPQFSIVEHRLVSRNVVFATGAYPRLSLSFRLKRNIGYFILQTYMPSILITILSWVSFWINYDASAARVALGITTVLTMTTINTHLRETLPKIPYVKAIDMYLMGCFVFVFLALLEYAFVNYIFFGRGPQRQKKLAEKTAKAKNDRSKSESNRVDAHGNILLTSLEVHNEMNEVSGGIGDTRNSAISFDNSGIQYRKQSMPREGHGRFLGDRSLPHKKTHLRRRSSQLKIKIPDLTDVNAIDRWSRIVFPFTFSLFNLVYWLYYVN
T1 sequence (P31644 whole entry): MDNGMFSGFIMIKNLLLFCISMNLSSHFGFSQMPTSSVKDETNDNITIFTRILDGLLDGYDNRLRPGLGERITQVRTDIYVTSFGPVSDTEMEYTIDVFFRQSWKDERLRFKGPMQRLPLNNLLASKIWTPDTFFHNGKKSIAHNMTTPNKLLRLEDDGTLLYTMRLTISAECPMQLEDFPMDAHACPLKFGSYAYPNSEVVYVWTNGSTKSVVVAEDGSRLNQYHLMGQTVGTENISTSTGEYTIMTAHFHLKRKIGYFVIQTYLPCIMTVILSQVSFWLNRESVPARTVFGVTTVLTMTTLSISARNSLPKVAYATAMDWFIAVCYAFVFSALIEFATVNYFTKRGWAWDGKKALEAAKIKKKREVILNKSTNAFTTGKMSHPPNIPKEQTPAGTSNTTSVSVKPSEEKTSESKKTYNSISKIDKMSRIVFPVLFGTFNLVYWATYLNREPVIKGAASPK
Assay type: protein-complex assay

| Compound | Ki [nM] |
| --- | --- |
| CCc1ccc2c(c1)C(=O)N(C)Cc1c(C(=O)OC(C)(C)C)ncn1-2 | 1.72 |
| CN1Cc2c(C(=O)OC(C)(C)C)ncn2-c2ccc(Cl)cc2C1=O | 0.65 |
| CCOC(=O)c1ncn2c1CN(C)C(=O)c1cc(CC)ccc1-2 | 1.5 |
| CN1Cc2c(C(=O)OC(C)(C)C)ncn2-c2ccc([N+](=O)[O-])cc2C1=O | 3.5 |
| CCN(CC)Cc1ncn2c1CN(C)C(=O)c1cc(Cl)ccc1-2 | 2580 |
| CN1Cc2c(C(=O)OC(C)(C)C)ncn2-c2ccc(N=C=S)cc2C1=O | 2.5 |

Each compound was assayed against T2, GABA-A receptor; alpha-3/beta-3/gamma-2 (Homo sapiens, UniProt P18507+P28472+P34903) (assay: Binding affinity against alpha-3-beta-3-gamma-2 GABAA/BzR receptor subtype.).
T2 sequence (P18507 whole entry): T1 sequence (P18507 whole entry)
T2 sequence (P28472 whole entry): T1 sequence (P28472 whole entry)
T2 sequence (P34903 whole entry): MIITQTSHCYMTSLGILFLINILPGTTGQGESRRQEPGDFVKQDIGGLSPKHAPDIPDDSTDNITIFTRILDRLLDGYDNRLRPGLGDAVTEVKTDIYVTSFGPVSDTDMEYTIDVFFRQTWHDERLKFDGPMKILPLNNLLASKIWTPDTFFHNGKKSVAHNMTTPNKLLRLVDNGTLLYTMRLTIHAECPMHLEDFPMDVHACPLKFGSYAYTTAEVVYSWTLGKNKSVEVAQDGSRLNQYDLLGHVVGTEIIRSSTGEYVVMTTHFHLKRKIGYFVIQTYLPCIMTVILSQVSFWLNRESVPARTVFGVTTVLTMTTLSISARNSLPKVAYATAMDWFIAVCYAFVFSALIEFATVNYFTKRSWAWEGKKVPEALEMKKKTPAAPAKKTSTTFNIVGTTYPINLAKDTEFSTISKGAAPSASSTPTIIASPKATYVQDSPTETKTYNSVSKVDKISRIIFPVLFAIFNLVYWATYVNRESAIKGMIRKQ
Assay type: protein-complex assay

| Compound | Ki [nM] |
| --- | --- |
| CCc1ccc2c(c1)C(=O)N(C)Cc1c(C(=O)OC(C)(C)C)ncn1-2 | 25.3 |
| CN1Cc2c(C(=O)OC(C)(C)C)ncn2-c2ccc(Cl)cc2C1=O | 29.1 |
| CCOC(=O)c1ncn2c1CN(C)C(=O)c1cc(CC)ccc1-2 | 26.1 |
| CN1Cc2c(C(=O)OC(C)(C)C)ncn2-c2ccc([N+](=O)[O-])cc2C1=O | 30.2 |
| CCN(CC)Cc1ncn2c1CN(C)C(=O)c1cc(Cl)ccc1-2 | 15400 |
| CN1Cc2c(C(=O)OC(C)(C)C)ncn2-c2ccc(N=C=S)cc2C1=O | 50 |

The compounds below were run against T3, GABA-A receptor; alpha-2/beta-3/gamma-2 (Homo sapiens, UniProt P18507+P28472+P47869) (assay: Binding affinity tested against alpha-2-beta-3-gamma-2 GABAA/BzR receptor subtype.).
T3 sequence (P18507 whole entry): T1 sequence (P18507 whole entry)
T3 sequence (P28472 whole entry): T1 sequence (P28472 whole entry)
T3 sequence (P47869 whole entry): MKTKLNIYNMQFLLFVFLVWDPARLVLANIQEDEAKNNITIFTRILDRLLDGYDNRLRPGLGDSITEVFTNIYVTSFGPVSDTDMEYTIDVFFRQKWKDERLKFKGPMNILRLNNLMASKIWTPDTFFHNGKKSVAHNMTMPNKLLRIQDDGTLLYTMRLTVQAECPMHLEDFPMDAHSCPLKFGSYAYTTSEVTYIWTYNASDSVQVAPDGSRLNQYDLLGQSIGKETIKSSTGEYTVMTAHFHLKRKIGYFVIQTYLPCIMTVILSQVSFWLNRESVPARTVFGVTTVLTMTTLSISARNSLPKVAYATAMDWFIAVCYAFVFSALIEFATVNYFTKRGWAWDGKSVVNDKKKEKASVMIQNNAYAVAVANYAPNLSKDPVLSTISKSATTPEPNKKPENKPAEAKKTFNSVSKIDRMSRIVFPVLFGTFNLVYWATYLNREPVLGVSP
Assay type: protein-complex assay

| Compound | Ki [nM] |
| --- | --- |
| CCc1ccc2c(c1)C(=O)N(C)Cc1c(C(=O)OC(C)(C)C)ncn1-2 | 56 |
| CN1Cc2c(C(=O)OC(C)(C)C)ncn2-c2ccc(Cl)cc2C1=O | 21.6 |
| CCOC(=O)c1ncn2c1CN(C)C(=O)c1cc(CC)ccc1-2 | 27 |
| CN1Cc2c(C(=O)OC(C)(C)C)ncn2-c2ccc([N+](=O)[O-])cc2C1=O | 49.8 |
| CCN(CC)Cc1ncn2c1CN(C)C(=O)c1cc(Cl)ccc1-2 | 30000 |
| CN1Cc2c(C(=O)OC(C)(C)C)ncn2-c2ccc(N=C=S)cc2C1=O | 33.7 |

What follows are compounds tested against GABA-A receptor; alpha-1/beta-3/gamma-2 (Homo sapiens) (UniProt P14867+P18507+P28472) (assay: It is the ratio of Ki value for alpha-1-beta-3-gamma-2 to that of alpha-5-beta-3-gamma-2).
Assay type: protein-complex assay

| Compound | Ratio |
| --- | --- |
| CCc1ccc2c(c1)C(=O)N(C)Cc1c(C(=O)OC(C)(C)C)ncn1-2 | 8.6 |
| CN1Cc2c(C(=O)OC(C)(C)C)ncn2-c2ccc(Cl)cc2C1=O | 26.6 |
| CCOC(=O)c1ncn2c1CN(C)C(=O)c1cc(CC)ccc1-2 | 13.6 |
| CN1Cc2c(C(=O)OC(C)(C)C)ncn2-c2ccc([N+](=O)[O-])cc2C1=O | 3.7 |
| CCN(CC)Cc1ncn2c1CN(C)C(=O)c1cc(Cl)ccc1-2 | 3.2 |
| CN1Cc2c(C(=O)OC(C)(C)C)ncn2-c2ccc(N=C=S)cc2C1=O | 6.8 |

What follows are compounds tested against T4, GABA-A receptor; alpha-1/beta-3/gamma-2 (Homo sapiens, UniProt P14867+P18507+P28472) (assay: Binding affinity against alpha-1-beta-3-gamma-2 GABAA/BzR receptor subtype.).
T4 sequence (P14867 whole entry): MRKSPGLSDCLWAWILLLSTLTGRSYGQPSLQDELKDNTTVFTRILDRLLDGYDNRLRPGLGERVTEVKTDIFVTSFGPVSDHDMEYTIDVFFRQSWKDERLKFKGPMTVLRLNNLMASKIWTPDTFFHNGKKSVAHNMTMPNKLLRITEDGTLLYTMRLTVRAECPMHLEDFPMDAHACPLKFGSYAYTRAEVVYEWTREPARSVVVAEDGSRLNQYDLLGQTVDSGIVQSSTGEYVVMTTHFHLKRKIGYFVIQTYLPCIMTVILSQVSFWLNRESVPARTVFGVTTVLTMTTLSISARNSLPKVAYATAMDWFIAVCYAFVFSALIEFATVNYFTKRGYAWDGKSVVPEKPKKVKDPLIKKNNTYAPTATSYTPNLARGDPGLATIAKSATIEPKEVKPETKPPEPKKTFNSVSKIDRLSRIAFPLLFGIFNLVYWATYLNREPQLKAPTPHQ
T4 sequence (P18507 whole entry): T1 sequence (P18507 whole entry)
T4 sequence (P28472 whole entry): T1 sequence (P28472 whole entry)
Assay type: protein-complex assay

| Compound | Ki [nM] |
| --- | --- |
| CCc1ccc2c(c1)C(=O)N(C)Cc1c(C(=O)OC(C)(C)C)ncn1-2 | 14.8 |
| CN1Cc2c(C(=O)OC(C)(C)C)ncn2-c2ccc(Cl)cc2C1=O | 17.3 |
| CCOC(=O)c1ncn2c1CN(C)C(=O)c1cc(CC)ccc1-2 | 20.4 |
| CN1Cc2c(C(=O)OC(C)(C)C)ncn2-c2ccc([N+](=O)[O-])cc2C1=O | 12.8 |
| CCN(CC)Cc1ncn2c1CN(C)C(=O)c1cc(Cl)ccc1-2 | 9480 |
| CN1Cc2c(C(=O)OC(C)(C)C)ncn2-c2ccc(N=C=S)cc2C1=O | 17.1 |

— ChEMBL document CHEMBL1131143, “Predictive models for GABAA/benzodiazepine receptor subtypes: studies of quantitative structure-activity relationships for imidazobenzodiazepines at five recombinant GABAA/benzodiazepine receptor subtypes [alphaxbeta3gamma2 (x = 1-3, 5, and 6)] via comparative molecular field analysis” (J Med Chem, 1998)
